Experimental data from different studies.
LNPEP: Leucyl-cystinyl aminopeptidase (LNPEP, Homo sapiens, UniProt Q9UIQ6)
Cruzipain: Cruzipain (Trypanosoma cruzi, UniProt P25779)
MMP13: Collagenase 3 (MMP13, Homo sapiens, UniProt P45452)
CYP3A4: Cytochrome P450 3A4 (CYP3A4, Homo sapiens, UniProt P08684)
JAK1: Tyrosine-protein kinase JAK1 (JAK1, Homo sapiens, UniProt P23458)
SLCO1B1: Solute carrier organic anion transporter family member 1B1 (SLCO1B1, Homo sapiens, UniProt Q9Y6L6)
PBRM1 bromodomain: Protein polybromo-1, bromodomain (PBRM1, Homo sapiens, UniProt Q86U86)
Kcna3: Potassium voltage-gated channel subfamily A member 3 (Kcna3, Mus musculus, UniProt P16390)
Papain: Papain (Carica papaya, UniProt P00784)
CHRM1: Muscarinic acetylcholine receptor M1 (CHRM1, Homo sapiens, UniProt P11229)
DSTYK: Dual serine/threonine and tyrosine protein kinase (DSTYK, Homo sapiens, UniProt Q6XUX3)

`O=S(=O)(Nc1cccc(-c2nnn[nH]2)c1)c1cc2ccccc2s1` gave an IC50 of 5.9 µM (LNPEP; enzyme activity, inhibitor, fluorescence).
The IC50 of `Clc1ccc2[nH]c3c(NCCCN4CCOCC4)ncnc3c2c1` is reported as 13 µM (Cruzipain; enzyme activity, inhibitor).
`Cc1noc(-c2cc3cc(-c4cc(C(=O)NCc5ccc(C(=O)O)cc5)nn4C)ccc3[nH]2)n1` gave an IC50 of 0.00021 µM (MMP13; enzyme activity, inhibitor, FRET).
`Nc1nc(N)c2nc(CNc3ccc(C(=O)NCCc4ccccc4)cc3)cnc2n1` gave an IC50 of 11.2 µM (CYP3A4; enzyme activity, inhibitor, luciferase).
For `Cn1cc(-c2cc3cc(-c4cc(C(=O)NCc5ccc(C(=O)O)cc5)nn4C)ccc3[nH]2)cn1`, the IC50 was 0.0016 µM (MMP13; enzyme activity, inhibitor, FRET).
For `CC/C=C\C/C=C\C/C=C\C/C=C\C/C=C\CCCC(=O)O`, the IC50 was > 100 µM (Polynucleotide kinase (pseT, Enterobacteria phage T4, UniProt P06855); enzyme activity, inhibitor).
For `CCC1CN(C(=O)NCC(F)(F)F)CC1NCc1ccc(C)nc1-c1cnc2[nH]ccc2c1` (stereo not shown), the IC50 was 0.5 µM (JAK1; enzyme activity, inhibitor, ADP detection).
With `CCOC(=O)Nc1ccc2c(c1)N(C(=O)CCN1CCOCC1)c1ccccc1S2` the IC50 was 8.1 µM (SLCO1B1; transporter uptake, inhibitor, fluorescence; CHO; 30 min, pH 7.4).
With `O=S(=O)(Nc1cccc(-c2nnn[nH]2)c1)c1cc(C(F)(F)F)cc(C(F)(F)F)c1` the IC50 was 4.1 µM (LNPEP; enzyme activity, inhibitor, fluorescence).
`COc1ccc(NC(=O)COC(=O)C(CC(C)C)N2C(=O)C3CC=CCC3C2=O)cc1Cl` (stereo not shown) gave an IC50 of 0.9 µM (Cruzipain; enzyme activity, inhibitor, fluorescence).
`CO[C@H]1/C=C/O[C@@]2(C)Oc3c(C)c(O)c4c(O)c(c(/C=N/N5CCN(C)CC5)c(O)c4c3C2=O)NC(=O)/C(C)=C\C=C\[C@H](C)[C@H](O)[C@@H](C)[C@@H](O)[C@@H](C)[C@H](OC(C)=O)[C@@H]1C` gave an IC50 of 1.3 µM (SLCO1B1; transporter uptake, inhibitor, fluorescence; CHO; 30 min, pH 7.4).
For `Cc1ncsc1-c1ccc(CNC(=O)[C@@H]2C[C@H](O)CN2C(=O)[C@@H](NC(=O)C2(F)CC2)C(C)(C)C)c(OCCOc2ccc(CN3CCN(c4cc(-c5ccccc5O)nnc4N)CC3)cc2)c1`, the IC50 was 0.51 µM (PBRM1 bromodomain; cell-free assay, TR-FRET).
`O=C(O[C@H]1[C@@H]2C=CO[C@@H](O[C@@H]3O[C@H](CO)[C@@H](O)[C@H](O)[C@H]3O)[C@@H]2[C@@]2(CO)O[C@@H]12)c1ccc(O)cc1` has an IC50 of 200 µM (SLCO1B1; transporter uptake, inhibitor, radiometric; HEK293; 10 min).
The IC50 of `Cc1ncc([N+](=O)[O-])n1CCO` is reported as > 100 µM (SLCO1B1; transporter uptake, inhibitor, fluorescence; CHO; 30 min, pH 7.4).
The IC50 of `CCCC[C@H](NC(=O)C1CN(C)C1)c1ncc(-c2cc3ccccc3nc2OC)[nH]1` is reported as > 30 µM (Histone deacetylase 11 (HDAC11, Homo sapiens, UniProt Q96DB2); enzyme activity, inhibitor).
`Nc1nc2ccc(OC(F)(F)F)cc2s1` gave an IC50 of 50 µM (Kcna3; ion current, inhibitor, patch clamp).
For `CCC1CN(C(=O)NCC(F)(F)F)CC1N(C)c1ncnc2[nH]ccc12` (stereo not shown), the IC50 was 0.93 µM (JAK1; enzyme activity, inhibitor, ADP detection).
With `O=S(=O)(Nc1cccc(-c2nnn[nH]2)c1)c1ccc(C(F)(F)F)c(F)c1` the IC50 was 7.5 µM (LNPEP; enzyme activity, inhibitor, fluorescence).
`COc1ccc(Cl)cc1NC(=O)COC(=O)C(CC(C)C)N1C(=O)C2CC=CCC2C1=O` (stereo not shown) has an IC50 of 13 µM (Cruzipain; enzyme activity, inhibitor).
For `O=S(=O)(Nc1cccc(-c2nnn[nH]2)c1)c1ccc(Cl)c2nonc12`, the IC50 was 0.4 µM (LNPEP; enzyme activity, inhibitor, fluorescence).
`CCNC(=O)c1nc(-c2ccc3[nH]c(-c4nc(C)no4)cc3c2)c(C)[nH]1` gave an IC50 of 0.011 µM (MMP13; enzyme activity, inhibitor, FRET).
The IC50 of `CN(c1cccc(-c2nnn[nH]2)c1)S(=O)(=O)c1cc(Br)c(Cl)s1` is reported as 11.8 µM (LNPEP; enzyme activity, inhibitor, fluorescence).
For `O=C(O)c1cccnc1Nc1cccc(C(F)(F)F)c1`, the IC50 was 3.7 µM (SLCO1B1; transporter uptake, inhibitor, fluorescence; CHO; 30 min, pH 7.4).
With `c1ccc(/C(=N\Nc2nc3ccccc3s2)c2ccccn2)cc1` the IC50 was 13 µM (E3 ubiquitin-protein ligase Mdm2 (MDM2, Homo sapiens, UniProt Q00987); protein-protein interaction, inhibitor).
For `Cn1nc(C(=O)NCc2ccc(C(=O)O)cc2)cc1-c1ccc2[nH]c(-c3cncnc3)cc2c1`, the IC50 was 0.0068 µM (MMP13; enzyme activity, inhibitor, FRET).
For `Oc1c2ccccc2c2c3c(cccc13)N=N2`, the IC50 was 0.974 µM (JAK1; enzyme activity, inhibitor).
`CC(C)[C@H](CO)Nc1nc(Nc2cccc(Cl)c2)c2ncn(C(C)C)c2n1` has an IC50 of > 10 µM (Serine/threonine-protein kinase PAK 4 (PAK4, Homo sapiens, UniProt O96013); enzyme activity, inhibitor; lysate).
For `Cc1noc(-c2cc3cc(-c4nc(C(N)=O)[nH]c4C)ccc3[nH]2)n1`, the IC50 was 0.016 µM (MMP13; enzyme activity, inhibitor, FRET).
For `O=C1Nc2ccccc2C1=O`, the IC50 was > 160 µM (Aldehyde dehydrogenase, mitochondrial (ALDH2, Homo sapiens, UniProt P05091); enzyme activity, inhibitor, absorbance).
`O=c1ccc2c(OCCCCOc3cccc(O)c3)c3ccoc3cc2o1` gave an IC50 of 0.139 µM (Kcna3; ion current, inhibitor, patch clamp).
`Fc1ccc(Nc2c(-c3ccccn3)nc3ccc(C4CC4)cn23)cc1` gave an IC50 of 1.6 µM (CYP3A4; enzyme activity, inhibitor).
`O=C(N[C@@H](Cc1ccccc1)C(=O)c1noc(-c2ccccc2)n1)[C@H](Cc1ccccc1)NC(=O)N1CCOCC1` has an IC50 of 0.2 µM (Papain; enzyme activity, inhibitor; pH 6.5, with preincubation).
With `Cn1nc(C(=O)NCc2ccc(C(=O)O)cc2)cc1-c1ccc2[nH]c(-c3ccncn3)cc2c1` the IC50 was 0.00081 µM (MMP13; enzyme activity, inhibitor, FRET).
With `CCOc1ccc(C[C@@H](N)C(=O)N[C@@H](Cc2ccccc2)C(=O)NC2CCN(C(=N)N)CC2)cc1` the IC50 was > 10 µM (Coagulation factor XII, trypsin-like site (F12, Homo sapiens, UniProt P00748); enzyme activity, inhibitor, fluorescence).
With `CCn1c(-c2nc3cc(C(=O)N4CCC[C@@H](N)C4)cc(OC)c3n2C)cc2cccnc21` the IC50 was 63.1 µM (CHRM1; calcium signal, antagonist, fluorescence).
`CN(C)CC#Cc1ccc2[nH]c3c(c2c1)-c1nc(N)ncc1CCC3` has an IC50 of > 10 µM (DSTYK; enzyme activity, inhibitor, radiometric).
`O=C(NCCN1CCCC1)c1cc(-c2ccc(CN3CCOCC3)cc2)nc2ccc(F)cc12` gave an IC50 of > 100 µM (CYP3A4; enzyme activity, inhibitor; human, liver microsomes).
`C[N+]1(C)CCC(OC(=O)C(c2ccccc2)c2ccccc2)CC1` has an IC50 of 0.00364 µM (CHRM1; ligand displacement, radioligand).
`O=S(=O)(Nc1cccc(-c2nnn[nH]2)c1)c1c(F)cc(Br)cc1F` gave an IC50 of 7.5 µM (LNPEP; enzyme activity, inhibitor, fluorescence).
`O=C(COc1ccc(Cl)cc1)N1CCN(Cc2ccc3c(c2)OCO3)CC1` gave an IC50 of 34.5 µM (SLCO1B1; transporter uptake, inhibitor, fluorescence; CHO; 30 min, pH 7.4).
For `Cc1ccc(S(=O)(=O)Nc2cccc(-c3nnn[nH]3)c2)cc1C(F)(F)F`, the IC50 was 2.3 µM (LNPEP; enzyme activity, inhibitor, fluorescence).
`CC(C)C[C@H](NC(=O)[C@H]1O[C@@H]1C(=O)O)C(=O)NCCCCN=C(N)N` gave an IC50 of 0.00015 µM (Papain; enzyme activity, inhibitor).
`N[C@@H](CC(=O)N1CCN(C(c2ccc(F)cc2)c2ccc(F)cc2)CC1)C(=O)N1Cc2ccccc2C1` gave an IC50 of 8.43 µM (Lysosomal Pro-X carboxypeptidase (PRCP, Homo sapiens, UniProt P42785); enzyme activity, inhibitor).
`Cc1ncsc1-c1ccc(CNC(=O)[C@@H]2C[C@H](O)CN2C(=O)[C@@H](NC(=O)C2(F)CC2)C(C)(C)C)c(OCCc2ccc(CN3CCN(c4cc(-c5ccccc5O)nnc4N)CC3)cc2)c1` gave an IC50 of 1.1 µM (PBRM1 bromodomain; cell-free assay, TR-FRET).
With `CC(C)c1cc(NC(=O)Nc2ccc(F)c(F)c2)n(-c2ccccc2)n1` the IC50 was 4.1 µM (Kir3.1/Kir3.4 (Homo sapiens, UniProt P48544+P48549); enzyme activity in cells, inhibitor).
`CCn1ncc2c1-c1cnc(N)c(c1)O[C@H](C)c1cc(F)ccc1-c1nn(C)nc1C2` gave an IC50 of 0.583 µM (DSTYK; enzyme activity, inhibitor, radiometric).
